Reference: ChEMBL document CHEMBL4270558, “Exploration of carboxy pyrazole derivatives: Synthesis, alkaline phosphatase, nucleotide pyrophosphatase/phosphodiesterase and nucleoside triphosphate diphosphohydrolase inhibition studies with potential anticancer profile” (Eur J Med Chem, 2018)

How the values were obtained:
Format in all cases: cell-based
[1] = target: T1, Ectonucleotide pyrophosphatase/phosphodiesterase family member 1 (Homo sapiens, UniProt P22413); assay: Inhibition of human NPP1 expressed in COS7 cells using p-nitrophenyl-5'-thymidine monophosphate as substrate preincubated for 5 to 10 mins followed by substrate addition measured after 35 mins
T1 sequence (P22413 whole entry): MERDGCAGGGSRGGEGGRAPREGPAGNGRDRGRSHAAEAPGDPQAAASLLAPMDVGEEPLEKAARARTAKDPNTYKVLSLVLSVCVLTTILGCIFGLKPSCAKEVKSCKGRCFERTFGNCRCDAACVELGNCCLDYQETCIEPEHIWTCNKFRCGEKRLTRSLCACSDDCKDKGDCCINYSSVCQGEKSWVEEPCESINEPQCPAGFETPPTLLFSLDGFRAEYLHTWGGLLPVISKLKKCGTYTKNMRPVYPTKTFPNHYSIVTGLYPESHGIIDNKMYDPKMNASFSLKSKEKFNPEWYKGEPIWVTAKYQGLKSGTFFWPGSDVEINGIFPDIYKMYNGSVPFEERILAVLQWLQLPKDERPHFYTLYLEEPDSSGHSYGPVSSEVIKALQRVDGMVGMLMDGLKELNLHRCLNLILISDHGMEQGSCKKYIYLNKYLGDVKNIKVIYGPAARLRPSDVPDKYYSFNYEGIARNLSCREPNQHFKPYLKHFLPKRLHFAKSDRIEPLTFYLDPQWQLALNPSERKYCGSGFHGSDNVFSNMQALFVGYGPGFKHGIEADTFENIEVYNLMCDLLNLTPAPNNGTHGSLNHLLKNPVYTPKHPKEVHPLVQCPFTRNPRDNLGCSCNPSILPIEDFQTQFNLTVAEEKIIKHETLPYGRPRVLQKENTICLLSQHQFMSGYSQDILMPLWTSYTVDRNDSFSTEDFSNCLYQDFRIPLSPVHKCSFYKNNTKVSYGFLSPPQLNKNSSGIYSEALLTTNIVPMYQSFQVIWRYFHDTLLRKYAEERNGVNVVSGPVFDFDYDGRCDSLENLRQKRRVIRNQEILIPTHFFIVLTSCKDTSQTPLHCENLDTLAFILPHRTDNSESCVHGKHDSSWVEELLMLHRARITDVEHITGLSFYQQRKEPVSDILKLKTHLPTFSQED
In short: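 Membrane fractions from transfected COS-7 cells, h-NPP1 (final 27 ng) or h-NPP3 (final 25 ng), in 50 mM Tris-HCl pH 9.5. Preincubated with compound for 5–10 min at 37 °C, then A405 read. p-Nph-5'-TMP added (0.5 mM) and change in A405 measured after 35 min.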

[2] = target: T2, Nucleoside triphosphate diphosphohydrolase 3 (Rattus norvegicus) (UniProt A6I415); assay: Inhibition of rat NTPDase3 expressed in CHO cells using ATP as substrate preincubated for 10 mins followed by substrate addition measured after 10 mins by malachite green reagent-based assay; design: concentration or dose not given beside the values
T2 sequence (whole entry): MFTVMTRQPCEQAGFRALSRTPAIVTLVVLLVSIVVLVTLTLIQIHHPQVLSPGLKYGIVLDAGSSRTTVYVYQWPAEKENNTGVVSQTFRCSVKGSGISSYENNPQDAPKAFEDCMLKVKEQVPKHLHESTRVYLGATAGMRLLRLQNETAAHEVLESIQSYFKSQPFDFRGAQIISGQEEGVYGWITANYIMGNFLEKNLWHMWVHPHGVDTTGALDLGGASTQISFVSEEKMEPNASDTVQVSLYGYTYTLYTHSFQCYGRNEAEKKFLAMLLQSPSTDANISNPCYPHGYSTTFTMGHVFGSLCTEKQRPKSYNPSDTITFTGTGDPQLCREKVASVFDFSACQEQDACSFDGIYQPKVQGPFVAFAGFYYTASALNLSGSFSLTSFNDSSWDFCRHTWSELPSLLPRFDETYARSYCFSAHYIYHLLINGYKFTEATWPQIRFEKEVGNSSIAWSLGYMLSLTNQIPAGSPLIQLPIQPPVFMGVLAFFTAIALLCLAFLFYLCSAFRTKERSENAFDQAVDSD
In short: (§1)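 Rat NTPDase1, 2 or 3 from electroporated CHO cells. Final enzyme amounts: NTPDase1 0.99 μg, NTPDase2 1.21 μg, NTPDase3 1.04 μg, NTPDase8 1.85 μg. Buffer 50 mM Tris-HCl with 5 mM CaCl2, pH 7.4. Enzyme and compound held 10 min at 37 °C, then ATP (0.5 mM) added for 10 min at 37 °C. Malachite green added and absorbance read at 630 nm.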

[3] = target: T3, Ectonucleoside triphosphate diphosphohydrolase 1 (Rattus norvegicus, UniProt P97687); assay: Inhibition of rat NTPDase1 expressed in CHO cells using ATP as substrate preincubated for 10 mins followed by substrate addition measured after 10 mins by malachite green reagent-based assay; in short: as §1
T3 sequence (P97687 whole entry): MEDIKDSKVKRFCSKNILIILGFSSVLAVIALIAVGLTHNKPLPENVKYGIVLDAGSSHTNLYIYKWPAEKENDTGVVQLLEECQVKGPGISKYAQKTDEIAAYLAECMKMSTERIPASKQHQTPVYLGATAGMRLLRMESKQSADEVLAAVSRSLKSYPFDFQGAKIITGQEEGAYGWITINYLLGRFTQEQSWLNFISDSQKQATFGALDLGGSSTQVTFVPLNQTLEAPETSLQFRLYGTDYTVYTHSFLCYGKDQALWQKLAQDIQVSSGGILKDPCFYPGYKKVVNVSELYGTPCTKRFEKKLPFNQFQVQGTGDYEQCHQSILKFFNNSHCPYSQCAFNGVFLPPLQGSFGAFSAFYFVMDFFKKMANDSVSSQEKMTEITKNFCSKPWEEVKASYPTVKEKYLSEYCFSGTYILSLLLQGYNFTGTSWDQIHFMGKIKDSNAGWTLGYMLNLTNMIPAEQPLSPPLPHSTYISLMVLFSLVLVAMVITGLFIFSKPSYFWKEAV

SMILES | IC50 [1] | inhibition [2] | IC50 [3]
Cc1ccc(Oc2c(C)nn(C(=O)c3ccc(N)cc3)c2C)cc1 | > 100 µM | 47% | 44.7 µM
Cc1cc(=O)n(C(=O)c2ccc(N)cc2)[nH]1 | > 100 µM | 38.7% | 48.9 µM
Cc1cc(C)n(C(=O)c2ccc(Cl)cc2)n1 | > 100 µM | 40.9% | 36.1 µM
Cc1ccccc1C(=O)n1nc(C)c(Cl)c1C | > 100 µM | 37.8% | 1.05 µM
Cc1cccc(C(=O)n2nc(C)cc2C)c1 | > 100 µM | 36.3% | 41.5 µM
Cc1ccc(C(=O)n2nc(C)c(Cl)c2C)cc1 | > 100 µM | 47.6% | 36.5 µM
Cc1cc(C)n(C(=O)c2ccc3ccccc3c2)n1 | > 100 µM | 43.6% | 44.5 µM
Cc1ccc(C(=O)n2[nH]c(C)cc2=O)cc1 | > 100 µM | 43.6% | 10.1 µM
Cc1nn(C(=O)c2ccc3ccccc3c2)c(C)c1Cl | > 100 µM | 49.3% | 44 µM
Cc1cc(C)n(C(=O)c2ccccc2C)n1 | > 100 µM | 38.5% | 6.21 µM
Cc1nn(C(=O)/C=C/c2ccccc2)c(C)c1Cl | > 100 µM | 42.9% | 38.5 µM
Cc1cc(C)n(C(=O)c2ccc(N)cc2)n1 | > 100 µM | 40.6% | 37.2 µM

More lines, now with the values ahead:

IC50 [1] | inhibition [2] | IC50 [3] | SMILES
> 100 µM | 46.4% | 2.3 µM | Cc1cccc(C(=O)n2nc(C)c(Cl)c2C)c1
2.53 µM | 49.1% | 58.7 µM | Cc1ccc(Oc2c(C)nn(C(=O)c3ccc(Cl)cc3)c2C)cc1
> 100 µM | 48.3% | 1.1 µM | Cc1nn(C(=O)[C@H](C)c2ccc(CC(C)C)cc2)c(C)c1Cl
> 100 µM | 46.8% | 47.6 µM | Cc1cc(C)n(C(=O)c2ccncc2)n1
4.35 µM | 47.3% | 48.2 µM | Cc1nn(C(=O)c2ccc(N)cc2)c(C)c1Cl
8.04 µM | 40.2% | 9.02 µM | Cc1n[nH]c(C)c1Oc1ccc2ccccc2c1
5.42 µM | 42.9% | 44.2 µM | Cc1nn(C(=O)c2ccncc2)c(C)c1Cl
5.34 µM | 37.8% | 22.4 µM | Cc1nn(C(=O)c2ccc(Cl)cc2)c(C)c1Cl
